# Bioassay records (PubChem)
# Sampled rows, rich in hits. Any-hit rate of the full collection: about 4.2%.
# KCC2 mod = KCC2 (human) Cl- transport modulation. B-score of Tl+ flux slope (higher = more flux/activation; lower = inhibition) at 10 µM. KCC2 cells, thallium flux FluoZin-2 fluorescence. Q9H2X9. 190,000 compounds, 2.2% hits. AID 1456;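 active = thallium flux slope and its plate-corrected score both differing from the plate sample mean at a set confidence after two filtering rounds, in either direction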;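 also: slope of fluorescence scaled to starting intensity during 10 to 20 s after thallium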
# Target sequence (Q9H2X9 whole entry, looked up): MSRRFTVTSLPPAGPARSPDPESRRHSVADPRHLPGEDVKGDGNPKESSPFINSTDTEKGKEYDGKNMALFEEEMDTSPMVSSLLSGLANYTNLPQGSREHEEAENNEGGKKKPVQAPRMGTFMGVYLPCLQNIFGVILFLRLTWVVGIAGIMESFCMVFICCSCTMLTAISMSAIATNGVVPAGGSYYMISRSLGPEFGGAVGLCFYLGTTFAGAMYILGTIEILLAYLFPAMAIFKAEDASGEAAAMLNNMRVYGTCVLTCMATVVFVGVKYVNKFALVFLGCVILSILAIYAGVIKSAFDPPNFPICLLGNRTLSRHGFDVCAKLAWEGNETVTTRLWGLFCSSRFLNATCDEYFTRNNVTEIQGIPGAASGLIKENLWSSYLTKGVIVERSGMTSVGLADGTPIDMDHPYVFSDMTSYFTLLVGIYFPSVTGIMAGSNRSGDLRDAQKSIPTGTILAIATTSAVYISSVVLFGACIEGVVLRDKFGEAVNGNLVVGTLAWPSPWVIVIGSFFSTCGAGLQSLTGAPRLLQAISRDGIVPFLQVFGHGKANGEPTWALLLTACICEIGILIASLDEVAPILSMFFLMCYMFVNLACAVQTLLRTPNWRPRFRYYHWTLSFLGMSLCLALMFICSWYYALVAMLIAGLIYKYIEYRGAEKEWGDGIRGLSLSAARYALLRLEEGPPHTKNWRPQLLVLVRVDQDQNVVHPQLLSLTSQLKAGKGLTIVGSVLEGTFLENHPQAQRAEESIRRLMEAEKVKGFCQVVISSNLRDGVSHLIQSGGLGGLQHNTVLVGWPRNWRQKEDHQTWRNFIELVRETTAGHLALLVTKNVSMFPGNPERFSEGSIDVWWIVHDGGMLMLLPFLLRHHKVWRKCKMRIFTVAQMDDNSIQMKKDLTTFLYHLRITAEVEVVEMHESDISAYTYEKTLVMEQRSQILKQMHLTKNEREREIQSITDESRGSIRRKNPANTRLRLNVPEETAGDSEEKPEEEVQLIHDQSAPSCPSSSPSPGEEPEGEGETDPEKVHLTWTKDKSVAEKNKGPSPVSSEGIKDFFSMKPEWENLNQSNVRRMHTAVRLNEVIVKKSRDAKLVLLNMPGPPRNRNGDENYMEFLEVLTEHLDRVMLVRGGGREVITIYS
# Insulin prom up = MIN6 insulin promoter up-regulation. MIN6 insulin promoter-GFP reporter, high-content imaging; active compounds read high. z-score at 5 µM. 190,000 compounds, 0.3% hits;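 active = z-score above 3 at 5 µM with at least 500 cells counted in the well; inconclusive = wells under 500 cells, flagged as cytotoxic or low count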
# WT yeast gro inh = growth inhibition of WT yeast, mitochondrial fusion screen; 190,000 compounds, 2.1% hits; mitochondrial fusion phenotypic screen, WT strain; inhibition, % at 10 µM; AID 1362; in the data active = inhibition above about 58%; tested in S. cerevisiae
# Autophagy mod = alters autophagy in cells; MEF GFP-LC3 puncta imaging; test concentration mostly 10 µM; calls only at 10 µM (by protocol); 190,000 compounds, 0.98% hits; AID 463193;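 active = percentage of spot-positive cells more than 3 SD above its plate mean, without a fluorescence outlier flag or 80% toxicity; inconclusive = no clear call, values can overlap the other calls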;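 also: spot-positive cell cutoff set from DMSO-treated cells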
# Rad51 HR inh = Rad51 (human) homologous recombination inhibition; Q06609; hRad51 DNA strand exchange, fluorescence dequenching; inhibition, % at 10 µM; 200,000 compounds, 0.085% hits;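 active = inhibition above 40% at the single screening dose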;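 also: 0% = DMSO control wells and 100% = blanks with heterologous ssDNA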
#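 Test system – preformed human Rad51 ssDNA filaments · Reagent – Donor/quencher-labelled 47-bp dsDNA substrate · Incubation – 37 °C 15-min filament assembly, 30-min compound preincubation, 15-min exchange · Signal – FRET fluorescence dequenching, excitation 485 nm, emission 520 nm · Read-out – percent inhibition from fluorescence, normalised to plate control and blank means · Benchmarks – plate control and blank wells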
# SKKanGAS inh = inhibitors of SKKanGAS S. pyogenes growth in kanamycin (SK-promoter or general growth effect). BacTiter-Glo, 6 h. inhibition, % at 7.5 µM. 300,000 compounds, 1.3% hits. AID 1662;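 active = mean replicate score, as percent of positive control median, at least 50; inconclusive = mean below 50 but one replicate at or above 50; inactive = mean and every replicate below 50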;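 also: strain carries kanamycin resistance gene driven by streptokinase promoter and grows in 40 µg/ml kanamycin; loss of luminescence reflects streptokinase promoter inhibition or plain growth inhibition; 0% = median of DMSO wells and 100% = positive control at its reference dose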
# KCC2 secondary = confirmation of human KCC2 transport modulators. shares compounds with KCC2 mod. HEK293-KCC2, thallium flux, FluoZin2 fluorescence; active compounds read high. normalised thallium flux (F/F0 slope) at 10 µM. 3,700 compounds, 15% hits;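 active = thallium flux slope above the same plate's solvent-only control mean plus 3 SD; inconclusive = the two replicate wells disagree; inactive = no significant difference from solvent-only control wells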
# KCC2 bumet counter = thallium flux persisting under bumetanide in KCC2 cells, counter-screen secondary assay; shares compounds with KCC2 mod; HEK293-KCC2 + bumetanide/ouabain, thallium flux FluoZin2; active compounds read high; normalized thallium flux at 10 µM; 3,700 compounds, 49% hits;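 active = thallium entry rate above the same plate's blocked-transporter control wells by more than 3 SD; inconclusive = the two repeat wells disagree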;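 also: raw slope of fluorescence over initial fluorescence between 10 and 20 s after thallium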
# KCC2 sec2 = confirmation of human KCC2 transport modulators | shares compounds with KCC2 mod | HEK293-KCC2, thallium flux FluoZin2 fluorescence; actives lie on both sides; F/F0 rise rate, 10–20 s post-thallium | normalized thallium flux at 10 µM | 3,700 compounds, 23% hits | AID 1715;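 active = thallium flux slope more than 3 SD above or below the plate's solvent-only control mean, mostly below; inconclusive = the two repeat wells disagreed; inactive = no significant shift from solvent-only controls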;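 also: raw slope with 0.1% DMSO as baseline and bumetanide as block control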
# HEK counter1 = parental HEK flux effect, counter-screen | thallium flux rate (normalised fluorescence) at 10 µM | 3,700 compounds, 46% hits | shares compounds with KCC2 mod | AID 1716 | HEK293 parental cells, thallium flux FluoZin2, ouabain; baseline-ratio fluorescence slope, 10–20 s after thallium;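 active = thallium flux rate significantly above the same plate's solvent-only control wells, beyond their mean plus 3 SD; inconclusive = the two replicate wells gave conflicting results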
# KCC2 retest ouab = confirmation of human KCC2 modulators with ouabain; 3,700 compounds, 48% hits; shares compounds with KCC2 mod; AID 1717; raw Tl+ flux slope (below DMSO = inhibition, above = activation) at 10 µM; HEK293-KCC2, thallium flux FluoZin2 fluorescence; bidirectional: low = inhibitor, high = activator;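 active = thallium flux slope beyond 3 SD from same-plate DMSO control mean in most replicates, usually higher, sometimes lower; inconclusive = repeat tests gave conflicting results; inactive = no significant difference from controls in most replicates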;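 also: slope of initial-normalized fluorescence between seconds 10 and 20 after thallium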
# HEK counter2 = acts in parental HEK cells, second KCC2 counter-screen; 3,700 compounds, 33% hits; shares compounds with KCC2 mod; HEK293 parental, thallium flux FluoZin-2 fluorescence slope; thallium flux slope at 10 µM;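 active = thallium flux slope above the same plate's solvent-control mean plus 3 SD in both duplicate wells; inconclusive = duplicate wells that disagreed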;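 also: run without ouabain in cells lacking the KCC2 cotransporter; slope of fluorescence scaled to its starting value between 10 and 20 s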
# An asterisk follows results filed as active; i = inactive; ? = inconclusive; . = not tested or not shown; + = active, no number.
SMILES,KCC2 mod,Insulin prom up,WT yeast gro inh,Autophagy mod,Rad51 HR inh,SKKanGAS inh,KCC2 secondary,KCC2 bumet counter,KCC2 sec2,HEK counter1,KCC2 retest ouab,HEK counter2
NC(=O)c1ccc[n+](CC(=O)c2cccc([N+](=O)[O-])c2)c1,.,.,.,.,.,1.9,.,.,.,.,.,.
COC(=O)c1[nH]c2ccc(C)cc2c1NS(=O)(=O)c1ccc(F)c(C)c1,-2.93*,0.09,-3.7,i,.,-3.8,0.0113,?,0.0275,0.00789,0.0291,0.0102
CC(=O)NC(C)C(=O)OCC(=O)c1ccc(-c2ccccc2)cc1 (centres undefined),-4.1*,-0.45,4.6,+,-12.4,6.4,0.00724,0.00512,?,0.00788,0.0175,0.0119
CC1Cc2ccccc2N1C(=O)CSc1nnnn1Cc1ccccc1 (centres undefined),-3.61*,-0.37,18.5,i,5.2,3.5,0.0072,0.00464,0.0226*,0.00732,0.015*,0.00953
COc1ccc(/C=C/C(=O)NC(=S)NNC(=O)c2c(-c3ccccc3)noc2C)cc1,7.07*,-0.23,-26.2,i,4.8,88.8*,0.013*,0.0368*,0.0333,0.0185*,?,0.0118*
CCCCC(CCC(=O)O)(C(=O)OCC)c1csc(Nc2ccccc2)n1 (centres undefined),-3.9*,0.66,-0.9,i,.,2.3,0.00774,0.00652,0.0343,0.00659,0.0165*,0.0103
CC1(NC(=O)c2cccc(S(=O)(=O)N3CCN(c4ccc(F)cc4)CC3)c2)CCS(=O)(=O)C1 (centres undefined),.,.,.,.,.,-1.8,.,.,.,.,.,.
CCOC(=O)c1ccccc1NC(=O)C1CC(=O)N(c2ccccc2)C1 (centres undefined),0.283,0.03,13.1,i,-5.2,-0.4,.,.,.,.,.,.
CSc1cccc(NC(=S)Nc2cc(C)ccc2C)c1,0.172,1.19,.,.,-3.6,-14.8,.,.,.,.,.,.
CN(C)C(CNC(=O)c1ccc2c(=O)n(-c3ccccc3F)c(=S)[nH]c2c1)Cc1ccccc1 (centres undefined),0.985,0.96,14.8,i,-6.7,0.9,.,.,.,.,.,.
CN(c1ccccc1)S(=O)(=O)c1ccc(NC(=O)c2ccc(-c3ccccc3)cc2)cc1,-0.266,-2.28,-8.6,i,-2.4,9.1,.,.,.,.,.,.
FC(F)(F)c1ccccc1NC(=S)N/N=C1\CC2CC=CC12 (centres undefined),13.3*,.,20.7,i,-7.7,.,?,0.037*,0.0398*,0.0204*,0.0287*,0.0229*
O=c1/c(=C\c2cccnc2)sc2nc3ccccc3n12,.,-0.19,-8.9,i,2.1,-0.4,.,.,.,.,.,.
Cn1c2ccccc2c2cc(/C=N/NC(=O)c3cc(O)cc(O)c3)ccc21,.,.,.,.,.,17.9,.,.,.,.,.,.
Cc1ccc(-c2csc3ncnc(SCC(=O)Nc4nnc(C)s4)c23)cc1,.,-0.01,4.8,i,-5.3,12.6,.,.,.,.,.,.
COc1cc(OC)cc(C(C(=O)NC2CCCCC2)N(C(=O)c2ccno2)c2ccccc2)c1 (centres undefined),0.709,.,-16.8,i,.,-3.3,.,.,.,.,.,.
N#Cc1cc(Br)ccc1N=C1CCCN1c1ccccc1,-1.47,-0.05,12.2,i,.,-10.4,.,.,.,.,.,.
CCOC(=O)C1=C(Cc2ccc(F)cc2)C(=O)c2ccccc2C1=O,-0.0655,1.56,15.9,i,-8.4,37.8,.,.,.,.,.,.
CCCc1nnc(SCC(=O)N2CCCC(C)C2)n1CCOC (centres undefined),0.676,0.04,-7.0,i,1.7,-0.6,.,.,.,.,.,.
COc1ccc(N2C(=S)N=C(Nc3cccc(C)c3)C23CCCCC3)cc1,4.32*,-0.61,4.3,i,.,-2.7,0.0102,0.0112*,0.0313,0.0106*,0.0245,0.0113*
CCCCCCC(=O)NNC(=O)c1c(O)c2ccccc2n(CC)c1=O,5.59*,0.13,-10.4,i,-6.2,111.6*,0.00641,0.0168*,0.0337,0.0166*,0.0248*,0.0158*
O=C(CN1C(=O)c2ccc([N+](=O)[O-])cc2C1=O)Nc1ccccc1N1CCCC1,.,.,.,.,.,-2.2,.,.,.,.,.,.
CCOC(=O)c1sc2nc(C)[nH]c(=S)c2c1C,200*,-1.25,6.1,i,16.8,12.7,0.0536*,0.153*,0.0521*,0.113*,0.119*,0.0498*
CCC(C)NC(=O)CSc1nc(-c2cccs2)cc(C(F)(F)F)n1 (centres undefined),2.86*,1.34,18.0,i,-3.3,-6.2,0.0058,0.00441,0.0301,0.00745,0.0192,0.0104
O=C1CSC(c2ccc(Cl)cc2Cl)N1c1ccccn1 (centres undefined),0.16,0.27,12.4,i,0.8,-2.5,.,.,.,.,.,.
SMILES,KCC2 mod,Insulin prom up,WT yeast gro inh,Autophagy mod,Rad51 HR inh,SKKanGAS inh,KCC2 secondary,KCC2 bumet counter,KCC2 sec2,HEK counter1,KCC2 retest ouab,HEK counter2
CC(/C=N/Nc1nc(C)cc(=O)[nH]1)=C\c1ccccc1,-0.517,-0.15,11.1,i,2.5,-5.2,.,.,.,.,.,.
O=c1nc(Nc2ccccc2)oc2ccccc12,0.218,-1.15,.,.,-3.2,0.8,.,.,.,.,.,.
O=C(CC(Cc1ccccc1)c1ccco1)NC1CCCCC1 (centres undefined),.,-0.07,20.4,i,5.9,-7.3,0.0106,0.00628,0.0277*,0.00765,0.0132*,0.0105
CC(C)CN1CCC(=O)N(CCO)CC1,.,.,.,.,.,2.1,.,.,.,.,.,.
Cn1cccc1/C=N/NC(=O)c1cccnc1,2.98*,0.26,-5.0,i,-9.7,-0.9,0.00762,0.00445,0.028,0.00805,0.0184,0.0102
O=c1oc2ccccc2c(Nc2ccc3ccccc3c2)c1[N+](=O)[O-],-3.78*,0.1,-10.1,i,1.5,-1.6,0.00911,0.0072,0.0312,0.00422,0.0152*,0.0114
CCOC(=O)Cc1csc(NC(=S)NC(=O)c2ccc(F)cc2)n1,11*,1.38,5.5,i,.,-4.8,0.00723,0.0393*,0.0413*,0.0296*,0.0464*,0.0205*
Cc1cccc(C)c1NC(=O)C1CCCN1C(=O)Nc1cccc(F)c1 (centres undefined),.,.,.,.,.,-4.8,.,.,.,.,.,.
Cc1cc(C)c(S(=O)(=O)NCC2CCC(C(=O)NCCCN3CCC(C)CC3)CC2)c(C)c1 (centres undefined),.,.,.,.,.,-3.9,.,.,.,.,.,.
